HGIII-sPLA2 inh – Inhibits HGIII-sPLA2 liposome hydrolysis, primary screen. AID 743126. QFRET BODIPY PC-A2 liposome hydrolysis, fluorescence. hit rate 0.56% among 370,000. Q9NZ20. inhibition, % at 12.2 µM;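 active = inhibition above mean plus 3 SD of compounds lying within the high and low control bounds, cut at about 19% in these data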;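 also: 0% = median of test compound wells and 100% = no enzyme DMSO wells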
proCasp3 act – activators of human procaspase-3; P42574; recombinant procaspase-3 D3A, Ac-DEVD-pNA absorbance 405 nm; activation, % at 8.5 µM; hit rate 0.11% among 330,000; AID 463141;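 active = activation above the mean of all tested compounds plus 3 SD, cut at about 21% in these data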;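 also: 0% = DMSO alone and 100% = DMSO wells spiked with extra 5 µM PC-3 D3A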
Target sequence (P42574 whole entry D9A/D28A/D175A): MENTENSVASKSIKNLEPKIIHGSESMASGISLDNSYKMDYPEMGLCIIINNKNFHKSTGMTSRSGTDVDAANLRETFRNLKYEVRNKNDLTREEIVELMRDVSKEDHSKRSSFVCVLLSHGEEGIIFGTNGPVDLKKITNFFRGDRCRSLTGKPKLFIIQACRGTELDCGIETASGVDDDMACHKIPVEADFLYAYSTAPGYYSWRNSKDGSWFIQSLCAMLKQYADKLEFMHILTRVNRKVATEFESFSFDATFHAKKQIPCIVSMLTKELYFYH
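Assay system – Procaspase-3 D3A mutant · Benchmarks – DMSO low control, extra-enzyme high control · Technique – 405 nm absorbance of p-nitroaniline, reads at 0 and 120 min · Doses – 8.5 µM nominal · Measure – % activation between DMSO and enzyme-spiked controls · Also added – Ac-DEVD-pNA chromogenic peptide substrate · Schedule – 1 h compound preincubation, 2 h substrate hydrolysis at 25 °C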
PLC-gamma1 inh – blocks human PLC-gamma1 enzyme activity; P19174; purified PLC-gamma1, fluorogenic substrate, fluorescence; inhibition, % at 12.2 µM; hit rate 0.84% among 370,000
PLCb3 inh – inhibitors of human phospholipase C beta3. Q01970. Purified PLC-beta3, fluorogenic substrate, fluorescence. inhibition, % at 12.2 µM. hit rate 0.18% among 370,000. AID 720704; in the data active = inhibition above about 11%;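 also: 0% = median of compound wells on plate and 100% = full blocker control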
procasp7 counter – counter-screen: procaspase-7 (human) activation; recombinant procaspase-7, Ac-DEVD-pNA absorbance 405 nm; D23A/D198A/D206A triple mutant, cannot self-cleave; scale: DMSO 0, 5 µM enzyme 100; activation, % at 8.5 µM; P55210; hit rate 0.093% among 330,000; AID 463210;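 active = percent activation above the screen-wide mean plus 3 SD, cut at about 25% in these data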
Target sequence (P55210 whole entry D23A/D198A/D206A): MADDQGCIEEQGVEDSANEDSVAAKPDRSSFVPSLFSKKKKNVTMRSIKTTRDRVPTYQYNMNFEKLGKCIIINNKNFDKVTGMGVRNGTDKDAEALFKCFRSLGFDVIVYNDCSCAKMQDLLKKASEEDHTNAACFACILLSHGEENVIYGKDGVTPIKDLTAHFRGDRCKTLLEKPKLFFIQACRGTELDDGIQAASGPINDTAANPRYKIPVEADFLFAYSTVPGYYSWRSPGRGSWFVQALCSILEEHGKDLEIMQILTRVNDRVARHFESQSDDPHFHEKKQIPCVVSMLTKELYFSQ
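Detection: p-Nitroaniline absorbance at 405 nm, read at 0 and 120 min; system: Uncleavable procaspase-7 mutant enzyme; evaluation: % activation from two-timepoint absorbance difference, scaled to controls; times: 1 h enzyme–compound preincubation and 2 h substrate reaction, both 25 °C; buffer or medium: Zinc-free HEPES pH 7.4 with 300 mM NaCl, 0.01% Triton X-100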
PLCg1 ctr – PLC-gamma1 inhibition, counter-screen for PLC-beta3 hits. shares compounds with PLC-gamma1 inh. purified PLC-gamma1, fluorogenic substrate, fluorescence. inhibition, % at 12.3 µM. hit rate 3.1% among 3,300
PLCb3 confirm – human PLC-beta3 inhibition, confirmation | inhibition, % at 12.3 µM | purified PLC-beta3, fluorogenic substrate fluorescence | shares compounds with PLC-gamma1 inh | hit rate 1% among 3,300; in the data active = inhibition above about 11%
Numbers without * were called inactive; · = no result shown. Hits are enriched below; roughly 1.6% of the tested compounds scored in any of these assays. Rule as the data show it, unless noted: active = inhibition above about 9.5%; inactive = the rest.

SMILES	HGIII-sPLA2 inh	proCasp3 act	PLC-gamma1 inh	PLCb3 inh	procasp7 counter	PLCg1 ctr	PLCb3 confirm
CC(=O)c1cnc2sccn2c1=O	10	-1	14*	11	18	-5	-2
O=S(=O)(NCc1nc2ccccc2[nH]1)c1ccccc1	0	5	1	-15	9	·	·
Cc1noc(C)c1NC(=O)N(C)C[C@H]1Oc2ccc(NC(=O)C3CCCCC3)cc2C(=O)N([C@H](C)CO)C[C@@H]1C	-1	9	-2	0	8	·	·
CC(O)Cc1cn(CC(=O)N2CCN(C(=O)OC(C)(C)C)CC2)nn1 (stereo unspecified)	6	-4	13*	8	-3	-8	-2
CCOCC(=O)Nc1nc2ccc(OCC)cc2s1	3	5	1	4	6	·	·
COc1ccc(NC(=O)Nc2ccc3c(c2)C(=O)N([C@H](C)CO)C[C@H](C)[C@@H](CN(C)S(=O)(=O)c2cccs2)O3)cc1	-20	2	11*	4	7	-4	-2
Cc1nc([N+](=O)[O-])cn1CC(O)c1ccc(F)cc1 (stereo unspecified)	3	1	4	-3	10	·	·
OC(COc1c(Cl)cc(Cl)cc1Cl)CN1CCCCC1 (stereo unspecified)	2	4	15*	10	11	-3	1
O=C(NCCc1ccccc1)C(=O)NN=C1CCCC1	10	-4	9.7*	3	6	-3	-2
Cc1ccc(SCc2cc(=O)[nH]c(/N=C(\N)Nc3ccc(C)c(C)c3)n2)cc1	·	5	·	·	-4	·	·
Cc1ccc(S(=O)(=O)NC(=O)Nc2c(C)cccc2C)cc1	10	3	-1	-6	-5	·	·
S=c1[nH]nc(-c2cc(-c3ccccc3)n[nH]2)n1/N=C/c1cccc2ccccc12	9	·	-1	0	·	·	·
CCN(CC)C(=O)Oc1ccc(Br)cc1C(=O)Nc1ccc(F)cc1F	8	-9	9.7*	1	0	0	-6
CCC(C)(C)c1ccc(OCCCC[n+]2cccc(C)c2)c(C(C)(C)CC)c1	-2	·	9	5	·	·	·
Cc1ccc(NC(=O)COc2cccc3ccc(C)nc23)c(Br)c1	-9	-4	13*	1	0	-8	-5
CCN(CC)S(=O)(=O)c1ccc(C(C)NCC(=O)Nc2ccccc2C(=O)NC2CC2)cc1 (stereo unspecified)	4	·	10*	-5	·	0	-1
CC(C)c1nn(-c2cc(C(F)(F)F)ccn2)c(=O)o1	1	0	0	-3	-13	·	·
Cc1ccc2c(c1)c(N=Nc1cccc(C(=O)O)c1)c(O)n2C	13	-10	13*	1	-7	-8	-8
CCN(CC(=O)Nc1c(F)cccc1F)C(=O)CCCNC(=O)c1ccc(Cl)cc1	8	6	3	-6	0	·	·
CC(C)OC(=O)CC(=O)CSc1nc2c(cc1C#N)CCCC2	4	4	-156	-190	10	·	·
CN1C(=O)[C@@](O)(c2cn(C)c3ccccc23)c2cc(F)ccc21	1	·	3	12*	·	-6	-3
CN(Cc1ccccc1F)C(=O)CCCNC(=O)c1ccc(Cl)cc1	-4	-4	11*	-4	5	-9	-5
O=C(NN1C(=O)NC2(CCCCC2)C1=O)c1ccc(Cl)c(Cl)c1	9	5	12*	-11	1	-9	-7
Cc1ccc(N(C)S(=O)(=O)c2cccc(C(=O)N3CCN(Cc4ccccc4)CC3)c2)cc1	-20	-1	11*	-4	10	2	2
CCNC(=O)c1cc(S(=O)(=O)N(C)C)c(Cl)cc1Cl	5	5	-1	0	4	·	·
SMILES	HGIII-sPLA2 inh	proCasp3 act	PLC-gamma1 inh	PLCb3 inh	procasp7 counter	PLCg1 ctr	PLCb3 confirm
COC(=O)[C@]1(C)N[C@H](CN(C)C(=O)Nc2ccccc2)[C@@H]2C(=O)N(C)C(=O)[C@@H]21	4	5	1	2	-5	·	·
Cc1ccc(-c2nn(-c3ccccc3)cc2C(=O)Nc2ccc(C)c(S(=O)(=O)N3CCOCC3)c2)cc1	1	-4	9.6*	4	-4	-5	-9
O=C(N/N=C/c1ccccn1)c1ccccc1	0	5	11*	5	-1	-11	-6
CCOc1ccc(CCNC(=O)c2cc3ccsc3n2C)cc1OC	-5	·	5	0	·	·	·
CCOc1cc(/C=N/N=C(N)N)ccc1OCc1ccc(Cl)cc1	-17	-7	1	4	-3	·	·
NC(=O)CC[C@H](NC(=O)c1ccc(F)cc1)C(=O)OCC(=O)Nc1c(F)c(F)c(F)c(F)c1F	0	3	3	2	1	·	·
O=C1C(=O)N(CCO)C(c2ccc(Br)cc2)/C1=C(\O)c1ccccc1 (stereo unspecified)	-9	-1	12*	4	0	-5	1
C=CCN(C(=O)CNC(=O)c1cccs1)C(C(=O)NC1CCCCC1)c1cccnc1 (stereo unspecified)	4	10	9.7*	8	9	8	5
CC(=O)Nc1cccc(NC(=O)c2cc3ccccc3o2)c1	0	-4	9.7*	3	2	-7	-3
CCN(C(=O)COC(=O)c1[nH]c(=O)[nH]c(=O)c1N)c1ccccc1	-1	1	0	-6	-8	·	·
O=C(NNC(=S)NC(=O)c1ccc(Br)cc1)c1cccc([N+](=O)[O-])c1	13	-12	0	2	-11	·	·
CCCC1(CCC)NC(=O)N(CC(=O)Nc2ccc(Cl)c(S(=O)(=O)N3CCOCC3)c2)C1=O	-31	3	11*	4	0	3	0
O=C(COC(=O)c1ccccc1O)NCCc1c[nH]c2ccccc12	-67	2	-2	-8	7	·	·
Clc1ccc(-c2csc(N3CCOCC3)n2)cc1	6	·	2	-5	·	·	·
CN1CCN(NC(=O)c2ccc(Cl)s2)CC1	13	7	9.8*	-11	6	-2	3
CC1CC(C)CN(c2nc(NCc3ccco3)nc(N)c2[N+](=O)[O-])C1 (stereo unspecified)	-12	-2	-1	2	1	·	·
COc1ccc(C(=O)Nc2ccccc2C(=O)N2CCOCC2)cc1OC	15	-1	9.8*	7	-2	-6	-1
Oc1ccc(C[C@@H]2CNCCN2CCCCC2CCCCC2)cc1	2	3	9	14*	2	3	3
O=C(/C=C/[C@H]1O[C@@H](n2cnc3c(NC(=O)c4ccccc4)ncnc32)[C@H](O)[C@@H]1O)NC1CCCCC1	9	·	1	3	·	·	·
CC(C)CNC1=CC(=O)CC(c2ccco2)C1 (stereo unspecified)	-4	2	-5	-7	15	·	·
CN(C)S(=O)(=O)c1cc(C(=O)NCC2CCCO2)c(Cl)cc1Cl (stereo unspecified)	5	-2	9.5*	6	-7	-1	3

High-throughput results (PubChem BioAssay)
